Experimental data taken from ChEMBL document CHEMBL1124931, “Fluoro carbocyclic nucleosides: synthesis and antiviral activity of 2'- and 6'-fluoro carbocyclic pyrimidine nucleosides including carbocyclic 1-(2-deoxy-2-fluoro-beta-D-arabinofuranosyl)-5-methyluracil and carbocyclic 1-(2-deoxy-2-fluoro-beta-D-arabinofuranosyl)-5-iodouracil” (1990).
In brackets after ≈: the same amount, converted by molar mass.

Legend:
Vero [1] = experiment: Cytotoxic effect on Vero cells was determined in mock infected cell monolayers incubated with the compound for 48 hr at 37 degree celsius.; format: functional, Chlorocebus sabaeus
Summary of the method: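 Mock-infected confluent Vero monolayers exposed to compound for 48 h at 37 °C. Examined microscopically, with gross changes in cell staining, number or morphology scored. The cytotoxic dose is the level affecting 50% of the monolayer.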

Vero [2] = experiment: Antiherpes activity was measured in a plaque reduction assay in Vero cells, against HSV-1 strain KOS.; format: functional; conditions: Chlorocebus sabaeus, read-out: ID50 (the source's name)
Summary of the method: (§1)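 Confluent Vero monolayers infected with 30–40 PFU of HSV-1 (KOS) or HSV-2 (186). After 1 h adsorption at 37 °C, overlaid with maintenance medium containing 0.75% carboxymethylcellulose plus a range of compound concentrations. Incubated 2 further days at 37 °C, then fixed and stained and plaques counted. ID50 is the concentration giving 50% inhibition of plaque formation.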

Vero [3] = experiment: Antiherpes activity was measured in a plaque reduction assay in Vero cells, against HSV-2 strain 186.; format: functional; conditions: Chlorocebus sabaeus, read-out: ID50 (the source's name); summary of the method: as §1

SMILES | Cytotoxicity (Vero [1]) | IC50 (Vero [2]) | IC50 (Vero [3])
O=c1[nH]c(=O)n([C@H]2C[C@H](O)[C@@H](CO)[C@@H]2F)cc1I | > 300 µg/mL | > 300 µg/mL | > 300 µg/mL
Nc1ccn([C@@H]2C[C@H](CO)[C@@H](O)[C@H]2F)c(=O)n1 | > 300 µg/mL | 18 µg/mL (≈ 74 µM) | 44 µg/mL (≈ 181 µM)
O=c1[nH]c(=O)n([C@H]2C[C@H](O)[C@@H](CO)[C@H]2F)cc1I | > 300 µg/mL | > 300 µg/mL | > 300 µg/mL
Nc1ccn([C@@H]2C[C@H](CO)[C@@H](O)[C@@H]2F)c(=O)n1 | > 100 µg/mL | 13 µg/mL (≈ 53.4 µM) | 82 µg/mL (≈ 337 µM)
O=c1[nH]c(=O)n([C@@H]2C[C@H](CO)[C@@H](O)C2)cc1I | 300 µg/mL | 0.07 µg/mL (≈ 0.199 µM) | 97 µg/mL (≈ 275 µM)
Cc1cn(C2CC(CO)C(O)C2F)c(=O)[nH]c1=O (stereo not drawn) | > 100 µg/mL | > 100 µg/mL | > 100 µg/mL
O=c1[nH]c(=O)n(C2CC(CO)C(O)C2F)cc1I (stereo not drawn) | > 100 µg/mL | 11 µg/mL (≈ 29.7 µM) | > 100 µg/mL
Cc1cn(C2CC(CO)C(O)C2(F)F)c(=O)[nH]c1=O (stereo not drawn) | > 100 µg/mL | > 100 µg/mL | > 100 µg/mL
O=c1ccn(C2CC(O)C(CO)C2F)c(=O)[nH]1 (stereo not drawn) | > 300 µg/mL | > 300 µg/mL | > 300 µg/mL
Cc1cn([C@@H]2O[C@H](CO)[C@@H](O)[C@@H]2F)c(=O)[nH]c1=O [5-METHYL-2'-FLUOROARAURACIL] | > 30 µg/mL | 0.05 µg/mL (≈ 0.192 µM) | 0.05 µg/mL (≈ 0.192 µM)
O=c1[nH]c(=O)n([C@H]2C[C@H](O)[C@@H](CO)O2)cc1I [IDOXURIDINE] | > 30 µg/mL | 0.1 µg/mL (≈ 0.282 µM) | 0.9 µg/mL (≈ 2.54 µM)
